{"data": "Measured values gathered from unrelated publications", "note": "Lines come from different studies, so protocols differ."}
{"SMILES": "Cc1nc(Nc2ccc(C)c(Cl)c2)c2c(C)noc2n1", "target or system": "Plasmodium falciparum", "test": "parasite growth, SYBR Green", "system": "3D7", "measurement": "EC50", "result": "0.336 µM"}
{"SMILES": "CONC(=O)OC(c1ccccc1)c1cccc(C(C)C(=O)NOC)c1 (centres unmarked)", "target or system": "FM3A", "test": "cell growth or viability", "setting": "48 h", "measurement": "IC50", "result": "10 µM"}
{"SMILES": "O=C1C(O)=C([C@H]2CC[C@H](c3ccc(Cl)cc3)CC2)C(=O)c2ccccc21", "target or system": "Plasmodium falciparum", "test": "parasite growth, SYBR Green", "system": "3D7", "measurement": "EC50", "result": "0.00045 µM"}
{"SMILES": "C[C@]12CC[C@H](O)C[C@@H]1CC[C@@H]1[C@@H]2CC[C@]2(C)[C@@H]([N+](=O)[O-])CC[C@@H]12", "test": "6 Hz seizures", "system": "mouse", "setting": "intraperitoneal", "measurement": "ED50", "result": "83 mg/kg"}
{"SMILES": "N.N.[Cl][Pt][Cl]", "target or system": "COLO 205", "test": "cell growth or viability, ATP luminescence", "measurement": "GI50", "result": "6.8 µg/mL"}
{"SMILES": "CCOc1cccc(=O)c2c(C)n(Cc3ccc(Cl)cc3)c(C)c12", "target or system": "Plasmodium falciparum", "test": "parasite growth, SYBR Green", "system": "3D7", "measurement": "EC50", "result": "0.59 µM"}
{"SMILES": "CCN(CC)CCCC(C)Nc1ccnc2cc(Cl)ccc12 (centres unmarked)", "target or system": "Plasmodium falciparum", "test": "parasite growth", "system": "W2", "setting": "drug-resistant strain, blood stage", "measurement": "IC50", "result": "0.1 µg/mL"}
{"SMILES": "C[C@@]1(O)CC[C@@]2(C)[C@@H](CC[C@@H]3[C@@H]2CC[C@]2(C)[C@@H]([N+](=O)[O-])CC[C@@H]32)C1", "test": "6 Hz seizures", "system": "mouse", "setting": "intraperitoneal", "measurement": "ED50", "result": "8.8 mg/kg"}
{"SMILES": "CC(=O)c1c(Cc2ccccc2Cl)c[nH]c1C", "target or system": "Plasmodium falciparum", "test": "parasite growth, SYBR Green", "system": "3D7", "measurement": "EC50", "result": "0.14 µM"}
{"SMILES": "CO[C@H]1/C=C/O[C@@]2(C)Oc3c(C)c(O)c4c(O)c(c(/C=N/N5CCN(C)CC5)c(O)c4c3C2=O)NC(=O)/C(C)=C\\C=C\\[C@H](C)[C@H](O)[C@@H](C)[C@@H](O)[C@@H](C)[C@H](OC(C)=O)[C@@H]1C", "target or system": "Mycolicibacterium aurum", "test": "microbial growth, agar dilution", "measurement": "MIC", "result": "0.78 µg/mL"}
{"SMILES": "CC(C(=O)N1CCCC1)c1cccc(C(OC(=O)N2CCCC2)c2ccccc2)c1 (centres unmarked)", "target or system": "L1210", "test": "cell growth or viability", "setting": "48 h", "measurement": "IC50", "result": "41 µM"}
{"SMILES": "Nc1ccc(C(=O)O)c(O)c1", "target or system": "Mycobacterium tuberculosis variant bovis", "test": "microbial growth", "system": "BCG", "measurement": "MIC", "result": "0.125 µg/mL"}
{"SMILES": "CC(C(=O)NCCc1ccccc1)c1cccc(C(OC(=O)NCCc2ccccc2)c2ccccc2)c1 (centres unmarked)", "target or system": "FM3A", "test": "cell growth or viability", "setting": "48 h", "measurement": "IC50", "result": "13 µM"}
{"SMILES": "CCCCCCCCCCOc1cc2c(O)c(C(=O)OCC)cnc2cc1OCC", "target or system": "Plasmodium falciparum", "test": "parasite growth, SYBR Green", "system": "DD2", "setting": "blood stage", "measurement": "IC50", "result": "< 0.0057 µM"}
